This note sets out measurements from ChEMBL document CHEMBL3297722, “Design, synthesis and docking studies of some novel (R)-2-(4'-chlorophenyl)-3-(4'-nitrophenyl)-1,2,3,5-tetrahydrobenzo[4,5] imidazo [1,2-c]pyrimidin-4-ol derivatives as antitubercular agents” (Eur J Med Chem, 2014).

SMILES strings stand for the structures. In brackets after ≈: the same amount, converted by molar mass.

Data set [1] deals with Mycobacterium tuberculosis. Kind of data set: Antitubercular activity against Mycobacterium tuberculosis H37Rv ATCC 27294 in 7H9/ADC/Tween medium after 2 weeks by broth microdilution method. Format: functional. To be noted: H37Rv ATCC 27294, 336 h. The method in brief:
(§1)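 Two-fold serial dilutions from DMSO stocks added to medium; equal volume of H37Rv diluted to 10,000 cells/mL in the same medium. DMSO-only wells; isoniazid positive control. 37 °C; growth read by inverted enlarging mirror. Quadruplicate. MIC = lowest concentration completely inhibiting growth.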

The test system of data set [2] is Mycobacterium tuberculosis. Kind of data set: Antitubercular activity against Mycobacterium tuberculosis H37Rv ATCC 27294 in GAST/Fe medium after 2 weeks by broth microdilution method. Format: functional. The following applies: H37Rv ATCC 27294, 336 h. In short, it runs like this:
as §1

The test system of data set [3] is Mycobacterium tuberculosis. Kind of data set: Antitubercular activity against Mycobacterium tuberculosis H37Rv ATCC 27294 in 7H9/ADC/Tween medium after 1 week by broth microdilution method. It is filed as functional. The following applies: H37Rv ATCC 27294, 168 h. In short, it runs like this: as §1
(In general: Dilution methods test growth across graded concentrations, often in twofold steps.)

The subject of data set [4] is Mycobacterium tuberculosis. Kind of data set: Antitubercular activity against Mycobacterium tuberculosis H37Rv ATCC 27294 in GAST/Fe medium after 1 week by broth microdilution method. To be noted: H37Rv ATCC 27294, 168 h. It is filed as functional. In short, it runs like this: as §1
Data set [5] is described as follows: Cytotoxicity against African green monkey Vero cells assessed as survival at 50 ug/ml after 48 hrs by Cell-Titre Blue assay. Format: cell-based. To be noted: chlorocebus sabaeus, read-out: Survival. In short, it runs like this: (§2)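 Vero cells in DMEM with 10% FBS, seeded at 20,000 cells/well and left to adhere overnight at 37 °C, 5% CO2. Medium then replaced with fresh medium containing compound, 48 h. Cell-Titer Blue added for a further 2 h; OD read at 560 nm. % survival = OD test/OD of DMSO-medium control ×100.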

Data set [6] can be described thus: Cytotoxicity against African green monkey Vero cells assessed as survival at 25 ug/ml after 48 hrs by Cell-Titre Blue assay. It is filed as cell-based. The following applies: chlorocebus sabaeus, read-out: Survival. The method in brief:
as §2

Take `OC1=C2Nc3ccccc3N2CN(c2cc(Cl)cc(Cl)c2)[C@@H]1c1ccccc1Cl`: the MIC in data set [1] was > 100 µg/mL; in data set [2], > 100 µg/mL; in data set [3], ≥ 100 µg/mL; in data set [4], > 100 µg/mL.
Regarding `O=[N+]([O-])c1ccc(N2CN3C(=C(O)[C@H]2c2cccc([N+](=O)[O-])c2)Nc2ccccc23)cc1`, the MIC in data set [1] was determined as 37 µg/mL (≈ 85.8 µM); in data set [2], 4.7 µg/mL (≈ 10.9 µM); in data set [3], 25 µg/mL (≈ 57.9 µM); in data set [4], 3.13 µg/mL (≈ 7.26 µM). Further, in data set [5], the viability at 48 h, 50 ug/ml was found to be 69%. In data set [6], the viability at 48 h, 25 ug/ml is 66%.
Regarding `OC1=C2Nc3ccccc3N2CN(c2ccc(Br)cc2)[C@@H]1c1ccc(O)cc1`, the MIC in data set [1] was > 100 µg/mL; in data set [2] it was 75 µg/mL (≈ 172 µM); in data set [3], ≥ 100 µg/mL; in data set [4] it was 75 µg/mL (≈ 172 µM).
`COc1ccc(N2CN3C(=C(O)[C@H]2c2cccc(Br)c2)Nc2ccccc23)cc1`: the MIC in data set [1], in data set [2], in data set [3] and in data set [4] was > 100 µg/mL throughout.
`COc1ccccc1N1CN2C(=C(O)[C@H]1c1ccccc1O)Nc1ccccc12`: the MIC in data set [1] amounted to 75 µg/mL (≈ 194 µM); in data set [2], 25 µg/mL (≈ 64.5 µM); in data set [3], 50 µg/mL (≈ 129 µM); in data set [4] it was 19 µg/mL (≈ 49 µM). Further, in data set [5], the viability at 48 h, 50 ug/ml worked out at 69%. Moreover, in data set [6], the viability at 48 h, 25 ug/ml was 63%.
`OC1=C2Nc3ccccc3N2CN(c2cc(Cl)cc(Cl)c2)[C@@H]1c1ccc(Cl)cc1`: the MIC in data set [1] is ≥ 100 µg/mL; in data set [2] it was 50 µg/mL (≈ 112 µM); in data set [3], 100 µg/mL (≈ 225 µM); in data set [4], 37 µg/mL (≈ 83.2 µM). Besides, in data set [5], the viability at 48 h, 50 ug/ml was determined as 69%. The viability at 48 h, 25 ug/ml in data set [6] turned out to be 63%.
With `O=[N+]([O-])c1ccc(N2CN3C(=C(O)[C@H]2c2ccccc2[N+](=O)[O-])Nc2ccccc23)cc1`, the MIC in data set [1] was determined as 50 µg/mL (≈ 116 µM); in data set [2], 37 µg/mL (≈ 85.8 µM); in data set [3], 37 µg/mL (≈ 85.8 µM); in data set [4], 37 µg/mL (≈ 85.8 µM). The viability at 48 h, 50 ug/ml in data set [5] was 61%. The viability at 48 h, 25 ug/ml in data set [6] is 53%.
As to `COc1ccccc1[C@@H]1C(O)=C2Nc3ccccc3N2CN1c1c(C)cccc1C`, the MIC in data set [1] is > 100 µg/mL; in data set [2], 100 µg/mL (≈ 250 µM); in data set [3], 50 µg/mL (≈ 125 µM); in data set [4] it was 100 µg/mL (≈ 250 µM).
For the compound `COc1ccc(N2CN3C(=C(O)[C@H]2c2cccc(-c4ccccn4)c2)Nc2ccccc23)cc1`, the MIC is > 100 µg/mL in data set [1], 19 µg/mL (≈ 42.4 µM) in data set [2], ≥ 100 µg/mL in data set [3] and 12.5 µg/mL (≈ 27.9 µM) in data set [4]. Besides, the viability at 48 h, 50 ug/ml in data set [5] came out at 56%. For the same compound, in data set [6], the viability at 48 h, 25 ug/ml is 66%.
In the case of `COc1ccccc1[C@@H]1C(O)=C2Nc3ccccc3N2CN1c1cc(Cl)cc(Cl)c1`, the MIC in data set [1] was 100 µg/mL (≈ 227 µM); in data set [2], 100 µg/mL (≈ 227 µM); in data set [3], 100 µg/mL (≈ 227 µM); in data set [4] it was 50 µg/mL (≈ 114 µM).
As for `COc1ccc([C@@H]2C(O)=C3Nc4ccccc4N3CN2c2cc(Cl)cc(Cl)c2)cc1OC`, the MIC in data set [1] was > 100 µg/mL; in data set [2], > 100 µg/mL; in data set [3], > 100 µg/mL; in data set [4], 100 µg/mL (≈ 213 µM).
In the case of `NNC(=O)c1ccncc1` [ISONIAZID], the MIC in data set [1], in data set [2], in data set [3] and in data set [4] was 0.02 µg/mL (≈ 0.146 µM) in each case. In addition, in data set [5], the viability at 48 h, 50 ug/ml was determined as 100%. For the same compound, in data set [6], the viability at 48 h, 25 ug/ml turned out to be 100%.
For `OC1=C2Nc3ccccc3N2CN(c2c(Cl)cccc2Cl)[C@@H]1c1cccc(O)c1`, the MIC in data set [1] was found to be 50 µg/mL (≈ 117 µM); in data set [2], 9.4 µg/mL (≈ 22.1 µM); in data set [3], 37 µg/mL (≈ 86.8 µM); in data set [4], 6.25 µg/mL (≈ 14.7 µM). Also, the viability at 48 h, 50 ug/ml in data set [5] came out at 61%. Further, the viability at 48 h, 25 ug/ml in data set [6] was 63%.
Consider `COc1ccc(O)c([C@@H]2C(O)=C3Nc4ccccc4N3CN2c2ccc(C(=O)O)cc2)c1`, for which the MIC in data set [1], in data set [2], in data set [3] and in data set [4] was > 100 µg/mL each time.
On to `Cc1cccc(C)c1N1CN2C(=C(O)[C@H]1c1ccc(O)cc1)Nc1ccccc12`, for which the MIC came to 19 µg/mL (≈ 49.3 µM) in data set [1], 9.4 µg/mL (≈ 24.4 µM) in data set [2], 12.5 µg/mL (≈ 32.4 µM) in data set [3] and 6.25 µg/mL (≈ 16.2 µM) in data set [4]. For the same compound, in data set [5], the viability at 48 h, 50 ug/ml came to 63%. The viability at 48 h, 25 ug/ml in data set [6] came to 66%.
In the case of `COc1ccc([C@@H]2C(O)=C3Nc4ccccc4N3CN2c2ccc(OC)cc2)cc1`, the MIC in data set [1] is ≥ 100 µg/mL; in data set [2], 75 µg/mL (≈ 187 µM); in data set [3] it was 100 µg/mL (≈ 249 µM); in data set [4], 50 µg/mL (≈ 125 µM).
Regarding `Cc1ccc([C@@H]2C(O)=C3Nc4ccccc4N3CN2c2c(C)cccc2C)c(N)c1C`, the MIC is > 100 µg/mL in data set [1], 75 µg/mL (≈ 182 µM) in data set [2], 100 µg/mL (≈ 242 µM) in data set [3] and 37 µg/mL (≈ 89.7 µM) in data set [4]. For the same compound, the viability at 48 h, 50 ug/ml in data set [5] was found to be 73%. In addition, the viability at 48 h, 25 ug/ml in data set [6] worked out at 64%.
Consider `O=[N+]([O-])c1ccc([C@@H]2C(O)=C3Nc4ccccc4N3CN2c2ccc(Cl)cc2)cc1`, for which the MIC is > 100 µg/mL in data set [1], > 100 µg/mL in data set [2], > 100 µg/mL in data set [3] and 100 µg/mL (≈ 238 µM) in data set [4].

Broadly, the MIC is the least concentration at which growth counts as inhibited.
